# Compound activity from PubChem BioAssay.
# OPRM1-OPRD1 ag: OPRM1-OPRD1 heterodimerization agonism | activation, % at 9.3 µM | P35372+P41143 | cells, luminescence | AID 504326 | 340,000 tested, 0.3% active; in the data active means activation above about 18%;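 further: 0% = vehicle-treated cells and 100% = reference agonist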
# HTR5A inv ctr: HTR5A inverse agonism, opioid heterodimer counter-screen; P47898; inhibition, % at 9.3 µM; AID 504634; 340,000 tested, 0.083% active; HTR5A cell line, luminescence; in the data active means inhibition mostly above about 23%, no sharp cut-off; inactive means mostly below about 18%;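 further: 0% = cells with DMSO and 100% = no-cell wells with DMSO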
# Target sequence (P47898 whole entry, looked up): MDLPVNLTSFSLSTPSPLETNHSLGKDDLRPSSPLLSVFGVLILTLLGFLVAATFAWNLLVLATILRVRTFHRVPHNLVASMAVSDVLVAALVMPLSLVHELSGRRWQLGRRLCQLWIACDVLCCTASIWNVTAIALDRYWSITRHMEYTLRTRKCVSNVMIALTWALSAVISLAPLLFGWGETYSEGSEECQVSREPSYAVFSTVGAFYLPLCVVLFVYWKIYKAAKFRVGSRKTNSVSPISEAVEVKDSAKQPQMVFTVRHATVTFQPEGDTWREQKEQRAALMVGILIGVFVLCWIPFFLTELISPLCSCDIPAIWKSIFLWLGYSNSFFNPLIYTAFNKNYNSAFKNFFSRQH
# DAGLB inhibitor: blocks human DAGLB lipase activity; HEK293T DAGLB membrane lysate, EnzChek fluorogenic substrate; inhibition, % at 5.17 µM; 340,000 tested, 0.059% active; in the data active means inhibition above about 34%;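 further: 0% = enzyme with vehicle and 100% = wells lacking enzyme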
# Arrestin-AP2 inh: inhibitors of human beta-arrestin and AP2 interaction | 340,000 tested, 0.31% active | inhibition, % at 10 µM | FITC-arrestin peptide / GST-AP2 beads, flow cytometry; AP2 beta2 appendage carries R879A mutation;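 active means inhibition above a set limit, near 3 SD of compounds lacking own fluorescence, cut at about 54% in these data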;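 further: plate controls were DMSO wells for no effect and 5 µM unlabelled arrestin peptide for full effect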
#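 Assay system: GST-AP2 R879A bound to glutathione beads, E. coli-expressed; Medium: PBS with 0.05% Tween 20 and 0.1% BSA; Also added: fluorescein-tagged arrestin peptide at 50 nM final; Timing: 12 min plus 1 h, RT; Measured by: flow cytometry, FL1 (488/535 nm); Evaluation: percent drop in bead-associated FITC signal.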
# OPRM1-OPRD1 inv: inverse agonists of human mu-delta opioid receptor heterodimerization; P35372+P41143; cell-based MOR-DOR heterodimer luminescence, inverse agonism; inhibition, % at 9.3 µM; 340,000 tested, 0.21% active; AID 504357; in the data active means inhibition above about 22%, passing the limit was not always enough;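 further: 0% = cells with DMSO and 100% = wells without cells with DMSO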
# HTR5A ag ctr: counter-screen for OPRM1-OPRD1 agonists: human HTR5A agonism. activation, % at 9.3 µM. AID 504692. HTR5A agonist assay, luminescence, cell-based. 340,000 tested, 0.61% active; in the data active means activation mostly above about 9.5%, no sharp cut-off; inactive means mostly below about 7.6%;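 further: 0% = cells with vehicle only and 100% = reference agonist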
# Starred values were filed as active, the others as inactive; x = not tested or not shown. Rows were chosen to be rich in hits. Some 1.4% of all compounds tested hit in one or more screens of this group.
SMILES,OPRM1-OPRD1 ag,HTR5A inv ctr,DAGLB inhibitor,Arrestin-AP2 inh,OPRM1-OPRD1 inv,HTR5A ag ctr
C/C(=N/N=C/c1ccccc1O)c1ccccc1O,-1.5,-36.9,-9.7,13.8,6.8,10.3*
Cc1cc(C(C)(C)C)cc(C)c1Cn1c2[n+](c3ccc(C(F)(F)F)cc31)CCCCC2,-0.4,-27.8,3.7,-56.0,1.7,11.2*
Nc1ccc(C(=O)Nc2ccc(Nc3ccncc3)cc2)c([N+](=O)[O-])c1,x,x,-2.0,x,x,x
CC(NS(=O)(=O)c1cccc(Cl)c1F)[C@H](O)c1ccccc1 (stereo partly specified),x,x,-2.7,x,x,x
Cc1nn(Cc2ccc(C(=O)Nc3ccccc3C(F)(F)F)o2)c(C)c1Br,3.9,-3.4,-0.2,-14.4,-19.5,5.3
CC1CCCC(C)N1NC(=O)Cc1ccccc1 (stereo unspecified),0.5,-25.8,-1.7,13.0,-3.6,9.7*
CCn1cc(C(=O)NC(=S)Nc2ccccc2Br)cn1,0.6,9.5,-1.2,-8.4,-2.5,-3.7
CCCn1nc([N+](=O)[O-])c(C(C#N)c2nc3ccccc3s2)c(Cl)c1=O (stereo unspecified),-2.6,23.5,67.5*,30.0,14.4,-3.4
CCCCOC(=O)CCN1C(=O)/C(=C2\SC(=S)N(CCC(=O)OCCCC)C2=O)SC1=S,-2.4,-19.0,0.1,26.6,12.3,0.9
O=C1OC(c2ccccc2)(c2ccc3cc(O)ccc3c2)c2ccccc21 (stereo unspecified),12.9,-13.3,-3.6,1.6,-56.5,3.5
COC(=O)c1nc2nc(-c3cccs3)cc(C(F)(F)F)n2n1,-0.2,-29.6,0.3,8.0,1.7,10.8*
COc1ccccc1NC(=S)NC(=O)c1ccc(Cn2cc(Br)cn2)cc1,11.4,-4.1,-0.8,5.5,-76.9,13.5*
COC1Cc2ccccc2N(C(=O)N2CCN(CCO)CC2)c2ccccc21 (stereo unspecified),2.9,-12.4,-2.1,-1.2,-13.2,13.8*
Cc1cc(NC(=O)c2cc3cccc([N+](=O)[O-])c3[nH]2)ccc1F,5.7,-36.4,-3.6,13.9,-29.8,12.1*
O=C(c1ccc2c(c1)OCO2)C1CCCN(Cc2ccccc2OC(F)F)C1 (stereo unspecified),8.3,-3.4,-11.3,0.1,-44.7,12.5*
CCCN(CC(=O)NC(=O)NCc1ccccc1)CC(=O)Nc1ccc(F)c(F)c1F,x,x,-0.2,x,x,x
CCN1C(=O)CSC1=Nc1ccc(C(=O)OC)cc1,x,x,-3.6,x,x,x
COC(=O)C1OCOC2C(C(=O)OC)OCOC12 (stereo unspecified),-2.1,-8.1,-0.2,28.5,10.5,2.1
O=C(N/N=C/c1cccc2ccccc12)c1ccc(CN2CCOCC2)cc1,-1.6,-41.9,-2.9,1.8,7.2,11.9*
O=C1C(Nc2ccccc2)=C(N2CCCCC2)C(=O)c2ccccc21,14.8,-27.3,0.0,5.2,-84.3,0.3
O=C(Nc1c(C(=O)O)[nH]c2ccc(F)cc12)c1cccc(C(F)(F)F)c1,-0.6,-37.4,10.5,16.1,3.3,11.9*
O=C(N/N=C/c1sc(=O)n(Cc2ccc(Br)cc2)c1Cl)c1ccco1,26.9*,-86.8,0.8,47.3,-133.5,26.4*
COc1ccc([C@H]2N[C@]3(CCCN(Cc4ccc(C)cc4)C3=O)[C@H]3C(=O)N(Cc4ccccc4)C(=O)[C@@H]23)cc1,x,x,0.9,x,x,x
C=CCN1[C@@H](Cc2ccccc2)COCCS1(=O)=O,-2.8,-20.4,-4.8,29.4,16.0,6.9
CCn1c(=O)cc(OCC(=O)NCCc2cccc(C)c2)c2ccccc21,-0.7,-31.8,2.3,11.6,5.1,11.6*
SMILES,OPRM1-OPRD1 ag,HTR5A inv ctr,DAGLB inhibitor,Arrestin-AP2 inh,OPRM1-OPRD1 inv,HTR5A ag ctr
CCc1ccccc1S(=O)(=O)Cc1ccc(C(=O)NC(C)C)o1,-2.6,-34.9,2.5,-0.2,13.6,12.6*
C=C(C)Cn1c(SCC#N)nc2ccccc2c1=O,-3.9,-2.8,-4.0,-3.5,17.4,-0.8
CC(OC(=O)CNS(=O)(=O)c1ccc(C#N)cc1)C(=O)Nc1ccc(Cl)cn1 (stereo unspecified),-1.3,2.0,1.0,-6.8,8.5,10.6*
Cc1ccc(Cl)cc1N1CCN(C(=O)c2noc(C(C)C)c2[N+](=O)[O-])CC1,52.2*,-172.0,-9.2,5.2,-276.4,42.4*
COc1ccc(S(=O)(=O)NC(C)c2ccc3c(c2)OCCO3)cc1 (stereo unspecified),x,x,-1.1,x,x,x
COc1cccc(CN2CCCC(C(=O)c3ccc4c(c3)OCO4)C2)c1OC (stereo unspecified),-0.4,10.2,-1.4,3.3,1.9,-0.3
O=C(Nc1cc(-c2nc3ccccc3s2)ccc1Cl)c1ccc2c(c1)OCO2,0.1,-10.4,-4.6,6.4,-0.7,3.0
O=C1[C@H](Oc2ccccc2)[C@@H](c2ccccc2)N1c1ccncc1,-3.7,-34.3,2.6,-10.2,18.2,9.4*
NC(=O)NC(CC(=O)OCC(=O)Nc1nnc(-c2ccccc2)o1)c1ccc(Cl)cc1 (stereo unspecified),x,x,1.3,x,x,x
C=CCn1c(SCC(=O)N2CCC(C)CC2)nc2c([nH]c3ccccc32)c1=O,x,x,-1.3,x,x,x
Cc1cc(C(=O)CC#N)c(C)n1-c1ccc(OC(F)F)cc1,-3.1,-21.2,-1.5,17.2,17.4,-1.6
O=S(=O)(Cc1ccccc1)C(c1ccccc1)S(=O)(=O)Cc1ccccc1,x,x,-4.4,x,x,x
O=C1CCC/C1=c1\s/c(=C/c2cccnc2)c(=O)n1-c1ccccc1,-3.0,6.7,1.0,-16.7,15.2,-1.7
COc1nc(Nc2cccc(F)c2)nc(OC)n1,-2.5,12.4,-1.2,-1.4,11.4,-3.4
CC1=C(C#N)C(C)(C)C(C#N)=C(C)N1,x,x,-1.9,x,x,x
Cc1cccc(NC(=O)CNC(=O)c2cn(Cc3ccccc3)nc2-c2cccnc2)c1C,0.0,6.2,-1.9,-1.8,-0.1,-2.5
CCC1=[N+](CC(=O)c2ccc(Br)cc2)CCn2c(C)ccc21,0.1,-2.6,4.5,4.4,-0.6,11.9*
CCC(CC)NCC(O)COc1ccc(Br)cc1 (stereo unspecified),-2.0,12.5,-1.0,52.6,9.2,-4.9
O=C(N[C@@H](Cc1ccccc1)C(=O)OCc1ccccc1)c1nc[nH]c1C(=O)N1CCN(c2ccccc2)CC1,2.9,-31.9,-0.3,-4.1,-15.7,13.1*
O=C(CN(Cc1ccccc1)C(=O)CCl)c1cccc(Br)c1,33.2*,-14.8,6.0,8.4,-152.4,37.8*
CC(C)NCC(O)COc1ccc(Br)cc1 (stereo unspecified),1.1,-34.2,0.2,8.7,-7.8,12.4*
CN1CCN(S(=O)(=O)c2ccc(NC(=O)c3ccccc3F)cc2)CC1,-0.5,-29.1,-0.4,7.4,2.3,8.6*
CC(=O)c1c(C)c(C)c2n1CCn1c(C)ccc1-2,-3.3,3.1,-1.1,1.4,16.7,-3.1
COc1ccccc1C=NN1C(=O)CSC1=S,-2.6,-2.6,0.0,1.9,11.2,0.7
